Wee1 stabilizer: Wee1 degradation inhibitors, primary screen, cell-based, HeLa, Wee1K328M-luciferase, luminescence. AID 1321, 2008. reporter increase, % at 5 µM. HeLa Luc-Wee1K328M stability; 100% = proteasome inhibitor MG132 effect. 220,000 compounds, 1.2% hits;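 active = activation above the mean of all tested compounds plus 3 SD, set per screening run, cut at about 8.8% in these data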;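 also: cells exposed to compound for 20 h before luminescence read; 0% = DMSO alone and 100% = MG132 at 30 µM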
Mdm2 ligase inh: MDM2-luciferase reporter signal enhancers, primary screen, MDM2 E3 ligase inhibitor project, cell-based, luminescence, 1536-well | E3 ubiquitin-protein ligase Mdm2 (Homo sapiens), Q00987 | cell-based MDM2 ubiquitination luciferase reporter, 2 h; 0 = plate control, 100 = twice control, blank-subtracted | signal enhancement, % at 5 µM | 210,000 compounds, 0.11% hits | AID 1230, 2008;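 active = signal enhancement of 30% or more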;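 also: luminescence tracks abundance of the self-degrading MDM2-luciferase fusion protein; higher signal means inhibition of MDM2 E3 ligase activity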
Target sequence (Q00987 whole entry, looked up, the tested form may be a part): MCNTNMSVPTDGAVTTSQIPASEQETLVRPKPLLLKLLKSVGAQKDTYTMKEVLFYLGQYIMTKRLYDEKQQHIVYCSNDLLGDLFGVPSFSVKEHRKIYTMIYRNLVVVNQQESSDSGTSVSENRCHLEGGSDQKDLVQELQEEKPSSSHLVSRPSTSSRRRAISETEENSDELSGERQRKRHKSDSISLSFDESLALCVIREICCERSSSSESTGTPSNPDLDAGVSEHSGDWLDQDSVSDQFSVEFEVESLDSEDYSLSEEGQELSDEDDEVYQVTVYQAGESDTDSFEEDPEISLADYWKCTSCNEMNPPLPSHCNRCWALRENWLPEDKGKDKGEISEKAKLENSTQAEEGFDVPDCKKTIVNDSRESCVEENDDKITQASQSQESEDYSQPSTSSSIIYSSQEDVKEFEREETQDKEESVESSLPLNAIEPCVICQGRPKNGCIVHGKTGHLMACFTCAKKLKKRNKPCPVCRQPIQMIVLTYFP
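Material: stable MDM2–luciferase fusion reporter cells / Quantity: 2000 cells/well / Dosing: single 5 µM compound dose, 0.2% final DMSO / Buffer or medium: DMEM / Schedule: 4 h cell settling then 2 h compound exposure, 37 °C / Detection: luminescence with SteadyLite reagent, 15 min at room temperature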
Hsp70 activator: Hsp70 transcriptional activators, primary screen, cell-based, HeLa, Hsp70 promoter luciferase, luminescence, 10 µM. HeLa Hsp70 promoter luciferase reporter; scaled: vehicle 0, proteasome-inhibitor control 100%. AID 1203, 2008. activation, % at 10 µM. 200,000 compounds, 0.04% hits;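 active = activation above the mean across all tested compounds plus 3 SD, cutoff set per campaign, cut at about 5.5% in these data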;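 also: 100% = MG132 at 30 µM as the positive control and 0% = DMSO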
Insulin prom inh: inhibitors of insulin promoter-driven GFP, primary screen, imaging, TRM-6 cells, eGFP reporter, cell count. 130,000 compounds, 0.9% hits. reporter expression induced with tamoxifen. inhibition, % at 2 µM;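 active = inhibition above the mean plus 3 SD, with well images judged a real hit on visual review, cut at about 60% in these data, passing the limit was not always enough; inconclusive = inhibition over the cutoff but images rejected on review; inactive = inhibition not above the cutoff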
Insulin prom up: insulin promoter activators in MIN6 cells, imaging, high-content screening, mouse beta cells | AID 1625, 2009 | z-score at 5 µM | 190,000 compounds, 0.3% hits | MIN6 insulin promoter-GFP reporter; stronger effect = higher value;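 active = z-score above 3 at 5 µM with at least 500 cells counted in the well; inconclusive = wells under 500 cells, flagged as cytotoxic or low count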
RBBP9 inhibitor: human RBBP9 inhibitors, primary screen, biochemical, fluorescence polarization, FP-Rh probe, HTS | recombinant RBBP9 | inhibition, % at 7.94 µM | 220,000 compounds, 0.2% hits;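 active = inhibition above the campaign mean of all tested compounds plus 3 SD, cut at about 14% in these data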;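 also: plate controls were DMSO wells with RBBP9 for no effect and wells lacking RBBP9 protein for full effect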
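Controls: DMSO-treated enzyme wells and wells lacking RBBP9 | Material: RBBP9 protein | Technique: Fluorescence polarization | Replication: Single well per compound, no replicates | Buffer or medium: Tris-NaCl-Pluronic buffer, pH 8.0 | Timing: 30 min compound preincubation, 45 min probe labeling, 25 °C | Read-out basis: Percent inhibition from mP, scaled between DMSO and no-protein wells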
* = called active by the depositor; ? = inconclusive; . = not tested or not shown. The list is not random: actives were taken first. Their share in the collection is about 2.2%.

SMILES	Wee1 stabilizer	Mdm2 ligase inh	Hsp70 activator	Insulin prom inh	Insulin prom up	RBBP9 inhibitor
CCc1ccc(NC(=O)Cn2c(=O)n(CCC(=O)NC3CCN(Cc4ccccc4)CC3)c(=O)c3ccccc32)cc1	-2	.	.	.	1.2	1
COc1ccc2nc(N3CCCCC3)c(C#N)cc2c1	5	2	0	.	0.58	-4
CC(C)C[C@H](NC(=O)N1CCCCCC1)C(=O)O	-3	3	.	.	0.4	-10
CCN(CC)c1ccc(NC(=O)c2nc3nc(C)cc(C(F)F)n3n2)cc1	0	-5	0	.	-1.3	-6
CCN(CC)C(=S)SC1=CCS(=O)(=O)C1	10*	-10	0	44	-0.94	-9
CCN(C=NC1=NN(c2cccc(C(F)(F)F)c2)CC1)CC	-3	3	0	62*	-0.47	-4
O=C(Oc1ccc2c(=O)c(Cl)coc2c1)c1ccncc1	2	-8	0	82*	-0.11	2
Brc1ccc(-c2nnc(-c3cccc(Br)c3)o2)cc1	10*	-2	0	-32	1.6	-6
Cc1nn(CC(=O)OC(C)C(=O)Nc2ccccc2[N+](=O)[O-])c(C)c1[N+](=O)[O-] (stereo not given)	1	2	0	.	-0.38	-2
Cc1cc(F)ccc1S(=O)(=O)N1CCCOC1CNC(=O)C(=O)NCc1ccco1 (stereo not given)	9.1*	5	0	-75	0.85	-1
O=C(NNC1=NCCC1)C1CC1	-1	-7	0	46	0.11	-4
COc1ccc2[nH]c3c(c2c1)CCn1c-3nc2ccccc2c1=O	13*	3	0	26	-0.32	-15
CCOC(=O)c1c(NC(C)=O)sc2c(O)c(CN3CCN(CC)CC3)ccc12	0	-7	0	86*	-0.84	0
CCCC(=O)Nc1cc2c(cc1C(C)=O)OCCO2	1	.	0	.	-0.53	2
COc1cccc(C2=NOC(C(=O)NCc3ccc(F)cc3)C2)c1 (stereo not given)	1	9	0	-100	0.44	5
O=C(CSc1ncccn1)N/N=C/c1ccccc1[N+](=O)[O-]	-1	-8	0	-67	-0.18	-6
CCOC(=O)CN1CC23C=CC(O2)C(C(=O)Nc2cc(OC)ccc2OC)C3C1=O (stereo not given)	7	-18	0	.	4.2*	-3
Cc1onc(-c2ccccc2Cl)c1C(=O)Nc1ccc(-c2cn3cccnc3n2)cc1	-1	-7	0	-55	0.31	-1
Cc1ccc2nc(-c3ccc(O)cc3)c(Nc3ccc4c(c3)OCCO4)n2c1	1	-7	0	.	-0.03	0
Cc1ccc(/C=C(\C#N)c2nc3ccccc3[nH]2)s1	5	-12	0	96*	-0.92	-5
CC(C)n1c(=S)[nH]c2cc(Cl)ccc21	11*	-6	.	.	-0.31	8
O=C(NCc1cccnc1)C(=O)NCC1OCCN1S(=O)(=O)c1ccc(F)cc1 (stereo not given)	9.2*	.	0	12	0.37	0
CN(c1ccccc1C(=O)N1CCN(Cc2ccc3c(c2)OCO3)CC1)S(C)(=O)=O	5	-4	0	-35	.	3
Cc1cccnc1NC1CCCCC1	2	-12	0	79*	0.38	-6
O=C(NCc1ccc2c(c1)OCO2)C1CC(c2ccc(Cl)cc2)=NO1 (stereo not given)	8.8*	-1	0	17	0.08	-2
SMILES	Wee1 stabilizer	Mdm2 ligase inh	Hsp70 activator	Insulin prom inh	Insulin prom up	RBBP9 inhibitor
O=C1CCCCC1C(Nc1ccc(Cl)cc1)c1ccccc1 (stereo not given)	9.5*	-29	0	-214	-0.05	-5
CCCCc1ccc(N=N/C(C(=O)Nc2cc(OC)c(NC(C)=O)cc2OC)=C(/C)O)cc1	1	2	0	45	-1.3	-7
Cc1ccccc1NCC(=O)N/N=C/c1c[nH]c2ccccc12	2	6	0	.	4*	4
CCN(CC)/C(=N/S(=O)(=O)c1ccc(C)cc1)c1ccccc1	10.0*	5	0	-12	.	-2
CCOC(=O)c1sc(NC(=O)/C=C/c2cnn(C)c2C)c(C(=O)OC(C)C)c1C	1	-12	0	.	-1.7	-5
O=C(Nc1ccn(Cc2ccc(Cl)cc2)n1)c1ccc2c(c1)OCO2	1	1	0	77*	0.22	-9
O=C(N/N=C\c1cc(Br)ccc1O)c1ccc(S(=O)(=O)N2CCCCC2)cc1	9.1*	6	-1	?	-0.34	-4
Cc1cc(/N=C/N(C)C)on1	-1	11	0	-86	-0.15	0
CC[C@@H](C)C(NC(=O)OC(C)(C)C)c1cn([C@@H](CCCCNC(=O)OC(C)(C)C)C(=O)N2CCN(C(=O)OC(C)(C)C)CC2)nn1 (stereo not given in full)	0	.	0	.	-1.1	-3
COc1cc2c(cc1OC)C1(C)N(CC2)C(C(C)=O)=NN1c1ccc(Cl)cc1 (stereo not given)	0	4	.	.	0.98	13
CCOc1ccc(Br)cc1CC(=O)O	-3	-2	0	81*	.	-2
Cc1cc(N2C(=O)c3ccccc3C2=O)n(C)n1	-1	-13	.	.	3.8*	-8
O=c1c(-c2nc3ccccc3s2)cccn1Cc1ccccc1	9.0*	-24	0	-140	.	-2
COc1cc(CNc2ccc(CNc3ncn[nH]3)cc2)ccc1OCc1ccccc1	10*	-12	0	.	-0.02	-5
CCOC(=O)c1ccc(CSc2nnc(-c3ccncc3)n2N)cc1	-1	-5	0	27	3.8*	6
N/C(=N\OC(=O)c1cccs1)c1ccc(Cl)cc1	8	-10	.	.	.	-8
CCN(CC)C(=S)SSC(=S)N(CC)CC	1	.	1	-36	.	1
Cc1ccc(N2C=Nc3ccc(C)c4nc(C)cc2c34)cc1	-1	6	0	85*	0.02	-1
CCOC(=O)C1=C(C)N(C)C(=S)NC1c1ccccc1 (stereo not given)	3	-3	0	.	0.32	-6
CC(=O)Nc1cccc(NC(=O)CS(=O)(=O)c2cn(CC(=O)N3CCOCC3)c3ccccc23)c1	0	-6	0	.	-0.01	-4
C=CCc1c(C)[nH]c2ccc(C)cc2c1=O	-1	-5	0	13	0.55	-2

Screening results as filed in PubChem BioAssay.
